Measured values as given in ChEMBL document CHEMBL1123100, “Angiotensin converting enzyme inhibitors: 1,5-benzothiazepine derivatives” (J Med Chem, 1985).

What was measured:
[1] = target: T1, Angiotensin-converting enzyme (Rattus norvegicus, UniProt P47820); experiment: Inhibition of Angiotensin I converting enzyme in rat
T1 sequence (P47820 whole entry): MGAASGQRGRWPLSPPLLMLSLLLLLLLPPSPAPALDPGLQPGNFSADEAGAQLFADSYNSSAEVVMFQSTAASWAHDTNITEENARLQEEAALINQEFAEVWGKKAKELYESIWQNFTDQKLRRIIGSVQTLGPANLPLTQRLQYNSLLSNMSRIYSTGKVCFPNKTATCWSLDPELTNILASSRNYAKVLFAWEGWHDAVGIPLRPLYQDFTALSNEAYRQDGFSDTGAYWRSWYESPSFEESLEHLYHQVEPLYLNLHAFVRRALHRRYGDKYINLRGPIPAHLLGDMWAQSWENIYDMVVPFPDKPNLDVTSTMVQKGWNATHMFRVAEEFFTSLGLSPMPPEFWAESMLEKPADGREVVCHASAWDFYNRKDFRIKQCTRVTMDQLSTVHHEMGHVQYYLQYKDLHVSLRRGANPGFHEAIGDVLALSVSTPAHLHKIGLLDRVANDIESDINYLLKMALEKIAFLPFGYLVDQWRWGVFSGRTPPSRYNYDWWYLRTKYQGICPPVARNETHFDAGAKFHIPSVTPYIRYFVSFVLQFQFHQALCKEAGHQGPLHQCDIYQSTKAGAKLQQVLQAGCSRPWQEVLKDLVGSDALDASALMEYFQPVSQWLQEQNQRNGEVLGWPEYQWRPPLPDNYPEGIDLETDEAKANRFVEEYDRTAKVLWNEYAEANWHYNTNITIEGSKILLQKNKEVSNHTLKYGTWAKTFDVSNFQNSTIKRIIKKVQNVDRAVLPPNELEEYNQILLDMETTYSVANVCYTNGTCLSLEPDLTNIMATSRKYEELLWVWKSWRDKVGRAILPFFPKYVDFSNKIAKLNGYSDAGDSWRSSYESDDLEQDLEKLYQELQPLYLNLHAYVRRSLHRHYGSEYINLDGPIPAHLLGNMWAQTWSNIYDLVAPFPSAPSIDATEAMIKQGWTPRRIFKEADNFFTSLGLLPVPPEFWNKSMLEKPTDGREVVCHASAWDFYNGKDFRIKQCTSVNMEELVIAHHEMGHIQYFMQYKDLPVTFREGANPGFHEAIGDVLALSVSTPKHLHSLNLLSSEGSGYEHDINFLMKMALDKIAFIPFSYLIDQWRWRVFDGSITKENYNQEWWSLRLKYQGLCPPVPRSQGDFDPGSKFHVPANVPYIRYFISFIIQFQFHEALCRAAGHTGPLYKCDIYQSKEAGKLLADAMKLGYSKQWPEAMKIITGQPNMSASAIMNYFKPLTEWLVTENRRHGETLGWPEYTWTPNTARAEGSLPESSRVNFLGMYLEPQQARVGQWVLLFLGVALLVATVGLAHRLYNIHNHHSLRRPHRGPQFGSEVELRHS

Rattus norvegicus [2] = experiment: Percent inhibition of angiotensin I (AI) pressor response after intravenous administration (dose of 0.05 mg/kg)to conscious normotensive rats; assay type: functional
How it was run: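 Angiotensin I pressor response measured in conscious normotensive rats, 15 min after intravenous dosing of test compound; value is percent inhibition of the pressor response.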

Rattus norvegicus [3] = experiment: Percent inhibition of angiotensin I (AI) pressor response after oral administration (dose of 1.0 mg/kg) to conscious normotensive rats; assay type: functional
How it was run: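 Angiotensin I pressor response measured in conscious normotensive rats, 1 h after oral dosing of test compound; value is percent inhibition of the pressor response.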

Rattus norvegicus [4] = experiment: The maximal change in blood pressure recorded during the 4-day test period in spontaneously hypertensive rats (SHR) after oral administration; assay type: functional

Row | SMILES | IC50 [1] | inhibition in vivo at 0.05 mg/kg (Rattus norvegicus [2]) | inhibition in vivo at 1 mg/kg (Rattus norvegicus [3]) | Max delta BP (Rattus norvegicus [4])
1 | CCOC(=O)C(CCc1ccccc1)NC1CSc2ccccc2N(CC(=O)O)C1=O (stereo in doubt; 14a) | 860 nM | – | – | –
2 | CCOC(=O)C(CCc1ccccc1)NC1CSc2ccccc2N(CC(=O)O)C1=O.Cl (stereo in doubt; 14c) | 2200 nM | 75% | 39% | -35 mmHg
3 | CCOC(=O)C(CCc1ccccc1)N[C@H]1CSc2ccccc2N(CC(=O)O)C1=O (stereo partly specified) | 8000 nM | – | – | –
4 | O=C(O)CN1C(=O)[C@@H](NC(CCc2ccccc2)C(=O)O)CS(=O)(=O)c2ccccc21 (stereo partly specified) | 2900 nM | – | – | –

These reach a lower IC50 [1]. Values come first.

Row | IC50 [1] | SMILES | inhibition in vivo at 0.05 mg/kg (Rattus norvegicus [2]) | inhibition in vivo at 1 mg/kg (Rattus norvegicus [3]) | Max delta BP (Rattus norvegicus [4])
5 | 9.8 nM | O=C(O)CN1C(=O)[C@@H](NC(CCc2ccccc2)C(=O)O)CSc2ccccc21 (stereo partly specified) | – | – | –
6 | 430 nM | CCOC(=O)CN1C(=O)[C@@H](NC(CCc2ccccc2)C(=O)OCC)CCc2ccccc21 (stereo partly specified) | 77% | 88% | -76 mmHg
7 | 1.7 nM | O=C(O)CN1C(=O)[C@@H](NC(CCc2ccccc2)C(=O)O)CCc2ccccc21 (stereo partly specified) | – | – | –
8 | 2.9 nM | O=C(O)CN1C(=O)[C@@H](N[C@@H](CCc2ccccc2)C(=O)O)CSc2ccccc21 | – | – | –
9 | 5.9 nM | O=C(O)CN1C(=O)[C@@H](NC(CCc2ccccc2)C(=O)O)C[S+]([O-])c2ccccc21 (stereo partly specified) | – | – | –
10 | 240 nM | O=C(O)CN1C(=O)[C@@H](N[C@H](CCc2ccccc2)C(=O)O)CSc2ccccc21 | – | – | –
